Experiments:
[1] = molecular target: T1, Sterol O-acyltransferase 1 (Rattus norvegicus, UniProt O70536); experiment: In vitro inhibitory activity against acyl coenzyme A:cholesterol acyltransferase 1 of liver microsomes isolated from cholesterol-fed rats.
T1 sequence (O70536 whole entry): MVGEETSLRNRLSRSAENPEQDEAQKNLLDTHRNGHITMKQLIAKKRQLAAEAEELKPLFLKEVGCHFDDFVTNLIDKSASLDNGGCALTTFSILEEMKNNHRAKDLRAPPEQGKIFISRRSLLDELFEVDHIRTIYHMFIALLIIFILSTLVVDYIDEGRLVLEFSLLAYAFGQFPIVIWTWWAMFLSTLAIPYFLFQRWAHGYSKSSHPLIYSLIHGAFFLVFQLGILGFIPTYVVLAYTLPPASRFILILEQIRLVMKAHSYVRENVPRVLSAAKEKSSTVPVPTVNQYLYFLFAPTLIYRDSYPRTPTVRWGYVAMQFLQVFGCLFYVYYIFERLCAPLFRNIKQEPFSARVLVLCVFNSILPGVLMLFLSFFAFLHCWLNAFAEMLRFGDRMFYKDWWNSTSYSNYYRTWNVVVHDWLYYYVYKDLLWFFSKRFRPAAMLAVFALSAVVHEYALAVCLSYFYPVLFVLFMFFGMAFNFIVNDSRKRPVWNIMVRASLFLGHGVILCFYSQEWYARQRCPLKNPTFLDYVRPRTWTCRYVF
How it was run: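 ACAT inhibition was measured in hepatic microsomes isolated from cholesterol-fed rats. Each determination was run in triplicate, and IC50 was reported.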

[2] = molecular target: T2, Sterol O-acyltransferase 1 (Mus musculus) (UniProt Q61263); experiment: In vitro inhibitory activity against acyl coenzyme A:cholesterol acyltransferase 1 in cell culture assay using murine IC-21 macrophages at 0.1 uM
T2 sequence (whole entry): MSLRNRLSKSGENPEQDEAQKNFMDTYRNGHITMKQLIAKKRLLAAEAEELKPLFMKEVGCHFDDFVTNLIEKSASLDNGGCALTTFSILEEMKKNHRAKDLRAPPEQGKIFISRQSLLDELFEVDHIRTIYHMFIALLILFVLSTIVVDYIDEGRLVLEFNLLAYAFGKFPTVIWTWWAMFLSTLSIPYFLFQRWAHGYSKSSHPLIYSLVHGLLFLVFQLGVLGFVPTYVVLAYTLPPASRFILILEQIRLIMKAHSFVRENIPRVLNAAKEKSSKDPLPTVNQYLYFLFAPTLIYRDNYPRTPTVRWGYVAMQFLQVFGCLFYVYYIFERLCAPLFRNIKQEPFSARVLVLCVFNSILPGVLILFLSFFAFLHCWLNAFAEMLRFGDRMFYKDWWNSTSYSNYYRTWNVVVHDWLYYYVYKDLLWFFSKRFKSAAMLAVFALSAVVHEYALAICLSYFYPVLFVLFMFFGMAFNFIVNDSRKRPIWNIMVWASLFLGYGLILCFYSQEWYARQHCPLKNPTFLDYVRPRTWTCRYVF
How it was run: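 IC-21 mouse macrophages were preincubated 16 h in serum-free DMEM with 20 µM albumin and phosphatidylserine/cholesterol vesicles. The vesicles were sonicated in 150 mM NaCl, 5 mM MOPS, 1 mM EDTA, pH 7.4, and filter-sterilized. Medium was then replaced with serum-free DMEM containing the compound in DMSO at 0.1 µM. Percent inhibition was read, with cell protein measured by the Lowry method.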

Rattus norvegicus [3] = experiment: Percent change in total cholesterol (TC) in cholic acid (0.5%)-, cholesterol (1.5%) -, and peanut oil (5.5%)- fed rats at a dose 30 mg/kg.; type: functional
Rattus norvegicus [4] = experiment: Percent change in High Density Lipoproteins (HDL) in Chronic Cholesterol -Fed rat model at a dose 30 mg/kg; type: functional
How it was run: (§1)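 Rats ate a high-fat, high-cholesterol diet for 14 days. During the second week they received the test compound daily by gavage at 30 mg/kg, in a carboxymethylcellulose/Tween-20 aqueous vehicle. Plasma lipids (total cholesterol, HDL-C, non-HDL-C) were read as percent change.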

Rattus norvegicus [5] = experiment: % change in total cholesterol in Chronic Cholesterol-Fed rat model at dose 30 mg/kg; type: functional; how it was run: as §1
Rattus norvegicus [6] = experiment: In vitro percent decrease in cholesterol activity at 30 mg/kg in acute rat screen; type: functional; conditions: in the assay text read “In vivo” for “In vitro”
How it was run: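 Rats received a single gavage dose of 30 mg/kg, suspended in carboxymethylcellulose/Tween-20 in water, followed by one high-fat, high-cholesterol meal. The read-out was inhibition of the overnight rise in plasma total cholesterol, as percent change.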

Rattus norvegicus [7] = experiment: Percent change in non High Density Lipoproteins (HDL) in Chronic Cholesterol -Fed rat model at a dose 30 mg/kg
Oryctolagus cuniculus [8] = experiment: % change in total cholesterol(TC) versus progression control (PC) with out drug intervention in chronic cholesterol-fed rabbit model at a dose of 25 mg/kg; type: functional
How it was run: (§2)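 Male New Zealand rabbits (1-1.5 kg) were meal-fed 50 g/day of chow with 0.5% cholesterol, 3% coconut oil and 3% peanut oil. After 1 week, compound was added to the diet for 2 weeks at 5 or 25 mg/kg. Plasma total cholesterol came from cardiac blood of fasted animals after nitrogen asphyxiation. It was compared with cholesterol-fed progression controls or with T0, the start of drug intervention, when plasma cholesterol was taken 24 h after the drug meal.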

Oryctolagus cuniculus [9] = experiment: Dose response in cholesterol fed rabbit after oral administration; type: functional
How it was run: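 Cholesterol-fed rabbit model with oral dosing across a dose series, 8 animals per dose. Plasma cholesterol reduction was averaged at each dose. ED50, the dose lowering plasma total cholesterol 50%, was calculated from these mean responses with the median-effect equation.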

Oryctolagus cuniculus [10] = experiment: Percent change in total cholesterol(TC) versus (T0)- at which drug intervention begins at a dose of 25 mg/kg in the chronic cholesterol-fed rabbit model; type: functional; how it was run: as §2
Oryctolagus cuniculus [11] = experiment: Oral bioactivity expressed as %inhibition after 4 hours of drug administration (dose 25 mg/kg) in rabbit bioassay; type: functional
How it was run: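 Plasma was taken before dosing and at 1, 2 and 4 h. Plasma (0.2 mL) was hexane-extracted, dried and redissolved in chloroform/methanol 2:1. It was then tested for ACAT inhibition in the liver microsomal assay alongside spiked standards and a 2.5 µM CI-976 reference.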

Oryctolagus cuniculus [12] = experiment: % change in total cholesterol(TC) versus progression control (PC) with out drug intervention in chronic cholesterol-fed rabbit model at a dose of 5 mg/kg; type: functional; how it was run: as §2
Rattus norvegicus [13] = experiment: Change in total cholesterol in Chronic Cholesterol-Fed rat model at dose 30 mg/kg; type: functional; how it was run: as §1

Row | Structure (SMILES) | IC50 [1] [µM] | inhibition [2] [%] | Change (Rattus norvegicus [3]) [%] | further results
1 | CCCCCCCCCCCCn1nnc(C(F)C(=O)Nc2c(OC)cc(OC)cc2OC)n1 (stereo unspecified) | 1.76 |  |  | 
2 | CCCCCCCCCCCCn1nnc(C(=O)Nc2c(C(C)C)cccc2C(C)C)n1 | 1.06 | 33 | 23 | 
3 | CCCCCCCCCCCCn1nnc(CCC(=O)Nc2c(OC)cc(OC)cc2OC)n1 | 0.48 | 9 |  | 
4 | CCCCCCCCCCCCc1nnn(CC(=O)Nc2c(OC)cc(OC)cc2OC)n1 | 0.056 | 61 | <69 | Change (Rattus norvegicus [4]): 3%; Change (Rattus norvegicus [5]): <44%; Decrease (Rattus norvegicus [6]): 69%; Change (Rattus norvegicus [7]): <46%
5 | CCCCCCCCCCCCn1nnc(CCC(=O)Nc2c(C(C)C)cccc2C(C)C)n1 | 0.03 | 17 | <47 | 
6 | CCCCCCCCCCCCn1nnc(C(C(=O)Nc2c(OC)cc(OC)cc2OC)C2CCCCC2)n1 (stereo unspecified) | 0.028 | 8 | <61 | 
7 | CCCCCCCCCCCCn1nnc(C(C(=O)Nc2c(OC)cc(OC)cc2OC)c2ccc(F)cc2)n1 (stereo unspecified) | 0.036 | 46 | <68 | Change (Rattus norvegicus [4]): 12%; Change (Rattus norvegicus [7]): <53%
8 | CCCCCCCCCCCCn1nnc(C(C#N)C(=O)Nc2c(C(C)C)cccc2C(C)C)n1 (stereo unspecified) | > 5 | 7 | <75 | 
9 | CCCCCCCCCCCCn1nnc(C(C(=O)Nc2ncccc2C)c2ccccc2)n1 (stereo unspecified) | 0.085 | 4 | <52 | 
10 | CCCCCCCCCCCCn1nnc(CC(=O)Nc2c(OC)cc(OC)cc2OC)n1 | 0.024 | 66 | <60 | 
11 | CCCCCCCCCCCCc1nnn(CC(=O)Nc2c(C(C)C)cccc2C(C)C)n1 | 0.006 | 95 | <68 | Change (Rattus norvegicus [4]): 165%; Change (Rattus norvegicus [5]): <72%; Decrease (Rattus norvegicus [6]): 68%; Change (Rattus norvegicus [7]): <81%
12 | CCCCCCCCCCCCn1nnc(CC(=O)Nc2c(C(C)C)cccc2C(C)C)n1 | 0.005 | 91 | <64 | Change (Rattus norvegicus [4]): 82%; Change (Rattus norvegicus [5]): <42%; Change (Rattus norvegicus [7]): <63%
13 | CCCCCCCCn1nnc(C(C(=O)Nc2c(OC)cc(OC)cc2OC)c2ccccc2)n1 (stereo unspecified) | 0.27 | 13 | <39 | 
14 | CCCCCCCCCCCCn1nnc(C(C(=O)Nc2ccc3c(C)cc(C)nc3n2)c2ccccc2)n1 (stereo unspecified) | 1.54 | 49 | 8 | 
15 | CCCCCCCCCCCCn1nnc(C2(C(=O)Nc3c(OC)cc(OC)cc3OC)CCCC2)n1 | 0.063 | 16 | <56 | 
16 | CCCCCCCCCCCCn1nnc(C(C(=O)NC2CC2)c2ccccc2)n1 (stereo unspecified) | 0.244 | 10 | <62 | 
17 | CCCCCCCCCCCCCCCCn1nnc(C(C(=O)Nc2c(OC)cc(OC)cc2OC)c2ccccc2)n1 (stereo unspecified) | 0.053 | 55 | <47 | Change (Rattus norvegicus [4]): 16%; Change (Rattus norvegicus [7]): -9%

Row | Structure (SMILES) | IC50 [1] [µM] | inhibition [2] [%] | Change (Rattus norvegicus [3]) [%] | further results
18 | CCCCCCCCCCCCn1nnc(C(C(=O)Nc2c(OC)cc(OC)cc2OC)c2ccc(N(C)C)cc2)n1 (stereo unspecified) | 0.659 | 0 | <62 | 
19 | CCCCCCCCCCCCn1nnc(C(C(=O)Nc2c(C(C)C)cccc2C(C)C)c2ccccn2)n1 (stereo unspecified) | 0.026 | 24 | <64 | 
20 | CCCCCCCCCCCCn1nnc(C(C(=O)Nc2c(OC)ncnc2OC)c2ccccc2)n1 (stereo unspecified) | 0.013 | 39 | <56 | Decrease (Rattus norvegicus [6]): 66%
21 | CCCCCCCCCCCCn1nnc(C(C(=O)Nc2c(OC)cc(OC)cc2OC)c2ccc(-c3ccccc3)cc2)n1 (stereo unspecified) | 0.221 | 10 | <43 | 
22 | CCCCCCCCCCCCn1nnc(C(C(=O)Nc2c(C)nn(C)c2C)c2ccccc2)n1 (stereo unspecified) | 0.013 | 66 | <62 | Change (Rattus norvegicus [4]): 28%; Decrease (Rattus norvegicus [6]): 66%
23 | CCCCCCCCCCCCn1nnc(C(C(=O)Nc2c(C(C)C)cccc2C(C)C)c2ccccc2)n1 (stereo unspecified) |  | 47 | <66 | Change (Oryctolagus cuniculus [8]): <73%; ED50 (Oryctolagus cuniculus [9]): 1.2 mg/kg; Change (Oryctolagus cuniculus [10]): <43%; inhibition in vivo at 25 mg/kg (Oryctolagus cuniculus [11]): 96%; Change (Oryctolagus cuniculus [12]): <61%; Change (Rattus norvegicus [4]): 27%; Change (Rattus norvegicus [13]): <38%; Decrease (Rattus norvegicus [6]): 66%; Change (Rattus norvegicus [7]): <40%
24 | CCCCCCCCCCCCn1nnc(C(Cc2ccccc2)C(=O)Nc2c(OC)cc(OC)cc2OC)n1 (stereo unspecified) | 0.049 | 77 | <73 | inhibition in vivo at 25 mg/kg (Oryctolagus cuniculus [11]): 0%; Change (Rattus norvegicus [4]): 27%; Change (Rattus norvegicus [5]): <48%; Change (Rattus norvegicus [7]): <50%
25 | CCCCCCCCCCCCn1nnc(C(C(=O)Nc2c(OC)cc(OC)cc2OC)c2ccc(OC)cc2)n1 (stereo unspecified) | 0.2 | 61 | <57 | 
26 | CCCCCCCCCCCCn1nnc(C(C(=O)Nc2ccccn2)c2ccccc2)n1 (stereo unspecified) | 0.48 | 8 | 22 | 
27 | CCCCCCCCCCCCn1nnc(C(C(=O)NC(C)(C)C)c2ccccc2)n1 (stereo unspecified) | 3.35 | 1 | 1 | 
28 | CCCCCCCCCCCCn1nnc(C(C(=O)Nc2c(C(C)C)cccc2C(C)C)c2nnn[nH]2)n1 (stereo unspecified) | > 5 | 8 | <37 | 
29 | CCCCCCCCCCCCn1nnc(C(C)(C)C(=O)Nc2c(OC)cc(OC)cc2OC)n1 | 0.033 | 34 | <69 | 
30 | CCCCCCCCCCCCn1nnc(C(C#N)C(=O)Nc2c(OC)cc(OC)cc2OC)n1 (stereo unspecified) | 13.6 | 7 | <27 | 
31 | CCCCCCCCCCCCn1nnc(C(C(=O)Nc2ccc(F)cc2F)c2ccccc2)n1 (stereo unspecified) | 0.031 | 1 | <70 | 
32 | CCCCCCCCCCCCn1nnc(C(C(=O)Nc2c(OC)cc(OC)cc2OC)c2ccccn2)n1 (stereo unspecified) | 0.059 | 23 | <60 | 
33 | CCCCCCCCCCCCn1nnc(C(C(=O)Nc2ccccc2)c2ccccc2)n1 (stereo unspecified) | 0.48 | 46 | 38 | 
